Assay results: ChEMBL document CHEMBL1681666, “Synthesis and in vitro screening of novel N-benzyl aplysinopsin analogs as potential anticancer agents” (2011)

Assays:
Format in all cases: functional
[1] = system: SK-MEL-28; assay: Anticancer activity against human SK-MEL-28 cells
Method in brief: (§1)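 NCI 60-cell human tumour panel (leukemia, lung, colon, CNS, melanoma, ovarian, renal, prostate, breast). A first-stage single-dose screen at 10 µM was run. Compounds giving over 60% growth inhibition in at least eight lines went on to a five-dose response. Effect was plotted against log10 molar concentration per line. GI50 is the concentration giving 50% reduction in net protein increase versus control cells. LC50 is the concentration lethal to 50% of cells.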

[2] = system: SK-MEL-5; assay: Anticancer activity against human SK-MEL-5 cells; method in brief: as §1
[3] = system: DU-145; assay: Anticancer activity against human DU145 cells; method in brief: as §1
[4] = system: NCI-H226; assay: Anticancer activity against human NCI-H226 cells; method in brief: as §1
[5] = system: SF-268; assay: Anticancer activity against human SF268 cells; method in brief: as §1
[6] = system: LOX IMVI; assay: Anticancer activity against human LOXIMVI cells; method in brief: as §1
[7] = system: CAKI-1; assay: Anticancer activity against human Caki1 cells; method in brief: as §1
[8] = Anticancer activity against human Hs 578T cells; method in brief: as §1
[9] = system: OVCAR-3; assay: Anticancer activity against human OVCAR3 cells; method in brief: as §1
[10] = system: T47D; assay: Anticancer activity against human T47D cells
Method in brief: (§2)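 NCI 60-cell-line panel. A single-dose (10 µM) prescreen was run first. Compounds giving over 60% growth inhibition in at least eight lines then went to five-dose response studies. Dose-response curves of effect versus log10 concentration. GI50 is the molar concentration giving a 50% reduction in net protein increase versus control cells. LC50 is the concentration lethal to 50% of cells.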

[11] = system: HCT-116; assay: Anticancer activity against human HCT116 cells; method in brief: as §1
[12] = system: SW-620; assay: Anticancer activity against human SW620 cells; method in brief: as §2
[13] = system: MCF7; assay: Anticancer activity against human MCF7 cells; method in brief: as §1
[14] = system: TK-10; assay: Anticancer activity against human TK10 cells; method in brief: as §2
[15] = system: UACC-257; assay: Anticancer activity against human UACC257 cells; method in brief: as §2
[16] = system: 786-0; assay: Anticancer activity against human 786-0 cells; method in brief: as §1
[17] = system: MOLT-4; assay: Anticancer activity against human MOLT4 cells; method in brief: as §1
[18] = system: UACC-62; assay: Anticancer activity against human UACC62 cells; method in brief: as §2
[19] = system: SF-539; assay: Anticancer activity against human SF539 cells; method in brief: as §1
[20] = Anticancer activity against human NCI/ADR cells; details: NCI/ADR-RES; method in brief: as §1
[21] = system: SNB-19; assay: Anticancer activity against human SNB19 cells; method in brief: as §1
[22] = system: U-251; assay: Anticancer activity against human U251 cells; method in brief: as §2
[23] = system: OVCAR-8; assay: Anticancer activity against human OVCAR8 cells; method in brief: as §1
[24] = system: BT-549; assay: Anticancer activity against human BT549 cells; method in brief: as §1
[25] = system: A498; assay: Anticancer activity against human A498 cells; method in brief: as §1
[26] = system: HCT-15; assay: Anticancer activity against human HCT15 cells; method in brief: as §1
[27] = system: SNB-75; assay: Anticancer activity against human SNB75 cells; method in brief: as §2
[28] = system: SK-OV-3; assay: Anticancer activity against human SKOV3 cells; method in brief: as §1
[29] = system: ACHN; assay: Anticancer activity against human ACHN cells; method in brief: as §1
[30] = system: COLO 205; assay: Anticancer activity against human COLO205 cells; method in brief: as §1
[31] = system: HCC 2998; assay: Anticancer activity against human HCC2998 cells; method in brief: as §1
[32] = system: OVCAR-5; assay: Anticancer activity against human OVCAR5 cells; method in brief: as §1
[33] = system: NCI-H23; assay: Anticancer activity against human NCI-H23 cells; method in brief: as §1
[34] = system: IGROV-1; assay: Anticancer activity against human IGROV1 cells; method in brief: as §1
[35] = system: NCI-H522; assay: Anticancer activity against human NCI-H522 cells; method in brief: as §1
[36] = system: HOP-62; assay: Anticancer activity against human HOP62 cells; method in brief: as §1
[37] = system: HT-29; assay: Anticancer activity against human HT-29 cells; method in brief: as §1
[38] = system: A549; assay: Anticancer activity against human A549 cells; method in brief: as §1
[39] = system: OVCAR-4; assay: Anticancer activity against human OVCAR4 cells; method in brief: as §1
[40] = system: MDA-MB-468; assay: Anticancer activity against human MDA-MB-468 cells; method in brief: as §1
[41] = system: HL-60(TB); assay: Anticancer activity against human HL-60(TB) cells; method in brief: as §1
[42] = system: UO-31; assay: Anticancer activity against human UO31 cells; method in brief: as §2
[43] = system: SK-MEL-2; assay: Anticancer activity against human SK-MEL-2 cells; method in brief: as §1
[44] = system: CCRF-CEM; assay: Anticancer activity against human CCRF-CEM cells; method in brief: as §1
[45] = system: Malme-3M; assay: Anticancer activity against human MALME-3M cells; method in brief: as §1
[46] = Anticancer activity against human […] cells; method in brief: as §1
[47] = system: MDA-MB-435; assay: Anticancer activity against human MDA-MB-435 cells; method in brief: as §1
[48] = system: PC-3; assay: Anticancer activity against human PC3 cells; method in brief: as §1
[49] = system: HOP-92; assay: Anticancer activity against human HOP92 cells
Method in brief: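 NCI 60-cell human tumour panel screen that includes non-small cell lung lines. The first stage used a single 10 µM dose. Compounds reaching more than 60% growth inhibition in at least eight lines went on to five-dose response testing. GI50 and LC50 came from curves of effect against log10 molar concentration. GI50 is the concentration giving a 50% reduction in net protein increase versus control cells.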

[50] = system: KM12; assay: Anticancer activity against human KM12 cells; method in brief: as §1
[51] = system: SN12C; assay: Anticancer activity against human SN12C cells; method in brief: as §1
[52] = system: EKVX; assay: Anticancer activity against human EKVX cells; method in brief: as §1
[53] = system: K562; assay: Anticancer activity against human K562 cells; method in brief: as §1
[54] = system: SF-295; assay: Anticancer activity against human SF295 cells; method in brief: as §1
[55] = system: NCI-H322M; assay: Anticancer activity against human NCI-H322M cells; method in brief: as §1
[56] = system: RXF 393; assay: Anticancer activity against human RXF393 cells; method in brief: as §1
[57] = system: MDA-MB-231; assay: Anticancer activity against human MDA-MB-231 cells; method in brief: as §1
[58] = system: NCI-H460; assay: Anticancer activity against human NCI-H460 cells; method in brief: as §1
[59] = system: M14; assay: Anticancer activity against human M14 cells; method in brief: as §1
[60] = read-out: LC50 (the source's name)

Compound N=C1NC(=O)/C(=C/c2cn(Cc3ccc(F)cc3)c3ccc(Cl)cc23)S1 has a GI50 [1] greater than 100 µM, a CC50 [1, 60] greater than 100 µM and a GI50 [2] greater than 100 µM. It also gave a CC50 [2, 60] greater than 100 µM, a GI50 [3] of 5.24 µM and a CC50 [3, 60] greater than 100 µM. For the same compound, the GI50 [4] was 80.7 µM, the CC50 [4, 60] was greater than 100 µM and the GI50 [5] was 32 µM. For the same compound, the CC50 [5, 60] was greater than 100 µM, the GI50 [6] was 2.32 µM and the CC50 [6, 60] was greater than 100 µM. It also gave a GI50 [7] greater than 100 µM, a CC50 [7, 60] greater than 100 µM and a GI50 [8] of 3.67 µM. It also gave a CC50 [8, 60] greater than 100 µM, a GI50 [9] greater than 100 µM and a CC50 [9, 60] of 30.1 µM. It also gave a GI50 [10] greater than 100 µM, a CC50 [10, 60] greater than 100 µM and a GI50 [11] of 5.41 µM. For the same compound, the CC50 [11, 60] was greater than 100 µM, the GI50 [12] was 38.3 µM and the CC50 [12, 60] was greater than 100 µM. It also gave a GI50 [13] greater than 100 µM, a CC50 [13, 60] greater than 100 µM and a GI50 [14] of 5.64 µM. For the same compound, the CC50 [14, 60] was greater than 100 µM, the GI50 [15] was 0.013 µM and the CC50 [15, 60] was 0.3 µM. For the same compound, the GI50 [16] was 37.4 µM, the CC50 [16, 60] was greater than 100 µM and the GI50 [17] was greater than 100 µM. It also gave a CC50 [17, 60] greater than 100 µM, a GI50 [18] greater than 100 µM and a CC50 [18, 60] greater than 100 µM. The GI50 [19] was 4.4 µM, the CC50 [19, 60] was greater than 100 µM and the GI50 [20] was greater than 100 µM. It also gave a CC50 [20, 60] greater than 100 µM, a GI50 [21] greater than 100 µM and a CC50 [21, 60] greater than 100 µM. The GI50 [22] was 2.94 µM, the CC50 [22, 60] was greater than 100 µM and the GI50 [23] was 0.019 µM. It also gave a CC50 [23, 60] greater than 100 µM, a GI50 [24] of 98.8 µM and a CC50 [24, 60] greater than 100 µM. For the same compound, the GI50 [25] was 31.5 µM, the CC50 [25, 60] was greater than 100 µM and the GI50 [26] was greater than 100 µM. For the same compound, the CC50 [26, 60] was greater than 100 µM, the GI50 [27] was 2.47 µM and the CC50 [27, 60] was greater than 100 µM. It also gave a GI50 [28] greater than 100 µM, a CC50 [28, 60] greater than 100 µM and a GI50 [29] greater than 100 µM. The CC50 [29, 60] was greater than 100 µM, the GI50 [30] was greater than 100 µM and the CC50 [30, 60] was greater than 100 µM. For the same compound, the GI50 [31] was greater than 100 µM, the CC50 [31, 60] was greater than 100 µM and the GI50 [32] was greater than 100 µM. It also gave a CC50 [32, 60] greater than 100 µM, a GI50 [33] of 60.1 µM and a CC50 [33, 60] greater than 100 µM. The GI50 [34] was 3.02 µM, the CC50 [34, 60] was greater than 100 µM and the GI50 [35] was 11 µM. It also gave a CC50 [35, 60] greater than 100 µM, a GI50 [36] greater than 100 µM and a CC50 [36, 60] greater than 100 µM. It also gave a GI50 [37] of 20.8 µM, a CC50 [37, 60] greater than 100 µM and a GI50 [38] of 0.77 µM. It also gave a CC50 [38, 60] greater than 100 µM, a GI50 [39] of 2.49 µM and a CC50 [39, 60] greater than 100 µM. The GI50 [40] was greater than 100 µM, the CC50 [40, 60] was greater than 100 µM and the GI50 [41] was greater than 100 µM. For the same compound, the CC50 [41, 60] was greater than 100 µM, the GI50 [42] was greater than 100 µM and the CC50 [42, 60] was greater than 100 µM. The GI50 [43] was greater than 100 µM, the CC50 [43, 60] was greater than 100 µM and the GI50 [44] was greater than 100 µM. For the same compound, the CC50 [44, 60] was greater than 100 µM, the GI50 [45] was 23.5 µM and the CC50 [45, 60] was greater than 100 µM. It also gave a GI50 [46] greater than 100 µM, a CC50 [46, 60] greater than 100 µM and a GI50 [47] of 32.4 µM. For the same compound, the CC50 [47, 60] was greater than 100 µM, the GI50 [48] was 23.6 µM and the CC50 [48, 60] was greater than 100 µM. It also gave a GI50 [49] greater than 100 µM, a GI50 [50] of 7.49 µM and a CC50 [50, 60] greater than 100 µM. The GI50 [51] was greater than 100 µM, the CC50 [51, 60] was greater than 100 µM and the GI50 [52] was greater than 100 µM. The CC50 [52, 60] was greater than 100 µM, the GI50 [53] was 77.6 µM and the CC50 [53, 60] was greater than 100 µM. The GI50 [54] was greater than 100 µM, the CC50 [54, 60] was greater than 100 µM and the GI50 [55] was 71 µM. The CC50 [55, 60] was greater than 100 µM, the GI50 [56] was 1.62 µM and the CC50 [56, 60] was greater than 100 µM. The GI50 [57] was 6.45 µM, the CC50 [57, 60] was greater than 100 µM and the GI50 [58] was greater than 100 µM. It also gave a CC50 [58, 60] greater than 100 µM, a GI50 [59] of 57.2 µM and a CC50 [59, 60] greater than 100 µM.
